Most compounds without a hit are left out; they make up all but 3.2% or so of the library.
Ecoli rRNA inh – inhibits bacterial ribosomal RNA function over humanized ribosomes | E. coli WT GFP vs humanized-ribosome RFP mutants, fluorescence, 24 h; hits give low values; DMSO median 0, no signal -100 | actives 1.6% (n = 350,000) | GFP signal change (wild-type ribosome), % (test concentration not listed);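 active = significant combined selectivity score with lowered wild-type GFP, culture density cut under 30%, mutant RFP and density less affected; inactive = any of these conditions unmet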
MLL AF4-AF9 inh – inhibitors of human MLL-AF4/AF9 interaction; AID 651704; inhibition, % at 10 µM; AlphaScreen, biotin-AF4 peptide binding to FLAG-AF9; actives 0.47% (n = 350,000); P42568;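 active = every replicate reaching a set inhibition limit, whatever the replicate mean, cut at about 25% in these data; inconclusive = mean inhibition reaches that limit but some replicates miss it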;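 note: 0% = plate neutral control median and 100% = total signal loss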
Target sequence (P42568 whole entry, looked up): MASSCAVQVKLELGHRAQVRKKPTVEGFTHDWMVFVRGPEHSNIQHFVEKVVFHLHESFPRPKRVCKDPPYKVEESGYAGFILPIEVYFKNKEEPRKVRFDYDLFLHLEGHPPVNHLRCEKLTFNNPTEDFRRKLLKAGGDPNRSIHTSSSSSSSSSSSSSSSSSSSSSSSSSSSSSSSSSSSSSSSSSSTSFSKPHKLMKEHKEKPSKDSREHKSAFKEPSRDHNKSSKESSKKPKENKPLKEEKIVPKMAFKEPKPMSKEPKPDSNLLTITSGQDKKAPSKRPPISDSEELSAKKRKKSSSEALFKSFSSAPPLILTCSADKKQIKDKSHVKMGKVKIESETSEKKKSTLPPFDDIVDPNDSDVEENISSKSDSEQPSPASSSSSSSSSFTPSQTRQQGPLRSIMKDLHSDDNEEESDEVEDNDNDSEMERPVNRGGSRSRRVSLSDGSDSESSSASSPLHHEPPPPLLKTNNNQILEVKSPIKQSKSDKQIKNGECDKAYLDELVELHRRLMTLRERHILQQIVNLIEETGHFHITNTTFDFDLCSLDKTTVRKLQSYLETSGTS
DENV2 CPE rescue – protects cells from dengue virus 2 cytopathic effect; DENV2-infected cells, cytopathic effect rescue, plate reader; CPE inhibition, % at 9.99 µM; actives 1.7% (n = 350,000); in the data active = CPE inhibition above about 20%, passing the limit was not always enough; inconclusive = no clear call, values can overlap the other calls; tested in BHK-21 cells;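 note: 0% = median of neutral control wells and 100% = median of positive control wells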
S100A4 inh HTS – inhibitors of human S100A4 binding to myosin IIA peptide. P26447. S100A4/TAMRA-MyoIIA peptide fluorescence polarization. inhibition, % at 10.7 µM. actives 0.14% (n = 360,000). AID 652163;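 active = mean inhibition of at least 70% across replicates, with every replicate also reaching that level; inconclusive = mean inhibition reaches 70% but some replicates fall short; inactive = mean inhibition below 70%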
Target sequence (P26447 whole entry, looked up): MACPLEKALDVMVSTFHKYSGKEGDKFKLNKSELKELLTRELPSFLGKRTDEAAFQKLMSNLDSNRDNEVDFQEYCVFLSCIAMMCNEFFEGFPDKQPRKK
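System – human S100A4 monomer protein, biochemical binding assay · Buffer or medium – Calcium-containing HEPES buffer, pH 7.2 · Timing – 5 min between mix addition and reading · Also added – TAMRA-labelled myosin IIA heavy-chain peptide probe, 5 nM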
Cneo AK release – causes C. neoformans cell lysis; AID 651654; lysis activity, % at 15 µM; adenylate kinase release luminescence, 4 h; normalised: neutral wells 0, clomiphene wells 100; actives 0.2% (n = 360,000);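 active = mean lysis activity across replicates of at least 80%, whatever share of replicates individually reach that level; inactive = mean lysis activity below 80%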
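Material: C. neoformans cells; Schedule: 4 h static compound exposure, 37 °C, read 1 h post-reagent; Measured by: adenylate kinase release luminescence; Read-out: signal increase indicating cell lysis; Controls: Clomiphene as positive lysis control.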
PfHsp90 set2 – inhibits growth of yeast expressing Plasmodium falciparum Hsp90; inhibition, % at 9.4 µM; S. cerevisiae expressing PfHsp90, BacTiter-Glo ATP, 48 h; yeast lacking PDR1 and PDR3 efflux regulators; actives 0.32% (n = 310,000);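 active = every replicate shows inhibition above about 80%, whatever the replicate mean, limit read from the data; inconclusive = mean inhibition reaches the set limit but some replicate falls short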;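 note: 0% = DMSO neutral controls and 100% = 20 µM radicicol positive controls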
Numbers without * were called inactive; ? = inconclusive; nt = not tested or not shown.

SMILES	Ecoli rRNA inh	MLL AF4-AF9 inh	DENV2 CPE rescue	S100A4 inh HTS	Cneo AK release	PfHsp90 set2
CCn1c(C)c(C)c2cc(C(=O)NCCCN3CCCCC3)ccc21	1	11	-1	-48	16	3
C[C@@H]1CN([C@H](C)CO)C(=O)Cc2cc(NC(=O)CCC(F)(F)F)ccc2O[C@@H]1CN(C)Cc1ccc(C(=O)Nc2ccccc2N)cc1	-2	3	38*	-4	-1	nt
CC#CC(=O)NC1CCCN(C2Cc3ccccc3C2)C1 (configuration not stated)	-1	1	1	-2	0	12
COC(=O)[C@H]1[C@H](CO)[C@H]2Cn3c(ccc(-c4ccc(F)cc4)c3=O)[C@H]2N1Cc1ccccn1	-2	2	2	-2	2	nt
COc1cccc(-c2ccc([C@H]3[C@@H](CO)N4CCCCN(C(=O)c5ccc(F)cc5)C[C@H]34)cc2)c1	-55	-1	43*	2	2	nt
CCOC(=O)c1ccc(NC(=O)CN2CCN(c3ccccc3)CC2)cc1	nt	nt	nt	nt	2	-12
O=C1c2ccccc2NC(c2ccco2)N1O (configuration not stated)	nt	nt	nt	nt	0	-16
Cc1cc(C(=O)c2ccc3ccccc3c2)c(C)o1	-23*	1	8	0	0	nt
Cc1ccccc1-c1ccc2c(c1)O[C@@H](CN(C)C(=O)c1ccccn1)[C@H](C)CN([C@@H](C)CO)S2(=O)=O	-2	0	-3	-1	1	nt
COc1cc(Nc2ccn3nccc3n2)cc(OC)c1OC	-7	1	23*	-29	1	nt
CN(C)C1(CNC(=O)C2CCN(S(=O)(=O)c3ccccc3C(F)(F)F)CC2)CCCCC1	7	2	31*	-5	-2	-4
O=C(O)C[C@H]1C=C[C@@H](NC(=O)CCN2CCCCC2)[C@@H](CO)O1	5	-4	97*	0	nt	nt
NC(=O)c1nsc(C(=O)N(c2ccccc2)C(C(=O)NC2CCCC2)c2ccc3ncccc3c2)c1N (configuration not stated)	7	0	39*	-3	2	-7
O=C(C[C@@H]1CC[C@H]2[C@@H](COC[C@H](O)CN2S(=O)(=O)c2ccccc2)O1)N1CCOCC1	-3	-11	2	4	-2	nt
CCCNC(=O)NC[C@@H]1[C@H](c2ccc(C3=CCCCC3)cc2)[C@@H](CO)N1C(C)=O	-7	9	-8	-10	-3	nt
CCNC(=S)NNC(=O)c1cc(C2CC2)nc2ccccc12	nt	nt	nt	nt	-2	5
C[C@@H]1CCCCO[C@@H](CN(C)C(=O)NC2CCCCC2)[C@@H](C)CN([C@@H](C)CO)C(=O)c2cc(NC(=O)Nc3ccccc3)ccc2O1	0	0	45*	6	-3	nt
COc1ccc(-c2cnc3c(c2)C(=O)N([C@@H](C)CO)C[C@@H](C)[C@@H](CN(C)C(=O)C2CC2)O3)cc1	-4	nt	nt	nt	nt	nt
C[C@@H]1CN([C@H](C)CO)S(=O)(=O)c2ccc(C#Cc3ccccc3)cc2O[C@@H]1CN(C)C(=O)c1ccccn1	-6	3	42*	5	2	nt
C[C@@H]1CN([C@@H](C)CO)C(=O)c2cccc(NC(=O)c3nc4ccccc4s3)c2O[C@@H]1CN(C)S(=O)(=O)c1ccc(Cl)cc1	4	1	9	4	-6	nt
CO[C@@H]1CN(C)C(=O)c2cc(NC(C)=O)ccc2OC[C@@H](C)N(C(=O)CN2CCOCC2)C[C@H]1C	0	-1	-1	5	-1	nt
O=C(c1ccc(F)cc1)N1CC(=O)N2[C@H](C1)[C@@H](c1ccc(-c3cccnc3)cc1)[C@@H]2CO	4	-2	2	-1	nt	nt
CCCNC(=O)N1CC2(CN(CC3CCCCC3)C2)c2c(n(C)c3cc(OC)ccc23)[C@@H]1CO	-4	33*	-3	-4	nt	nt
C[C@@H]1CCCCO[C@@H](CN(C)C(=O)Nc2ccc(C(F)(F)F)cc2)[C@@H](C)CN([C@H](C)CO)C(=O)c2cc(NC(=O)C3CCCCC3)ccc2O1	3	-1	27*	-14	49	nt
O=C(OCC(=O)N1CCN(C(=O)c2ccco2)CC1)c1cc(-c2ccc(F)cc2)nc2ccccc12	nt	nt	nt	nt	nt	41
SMILES	Ecoli rRNA inh	MLL AF4-AF9 inh	DENV2 CPE rescue	S100A4 inh HTS	Cneo AK release	PfHsp90 set2
CC1CCc2sc3ncn4nc(C(=O)NCc5ccco5)nc4c3c2C1 (configuration not stated)	nt	nt	nt	nt	-7	-29
O=C(O)c1cccc(N/N=C/c2cc(Br)cc(Br)c2O)c1	nt	nt	nt	nt	-1	110*
COc1ccc(NC(=S)N(CCCN2CCCC2)Cc2cccn2Cc2ccc(Cl)cc2)cc1Cl	-45	33*	-17	-5	3	-3
CSc1nc2ccc(S(=O)(=O)NC3CCCCC3)cc2s1	nt	nt	nt	nt	nt	104*
Cc1cnc(C)c(N2CCN(Cc3nc(-c4cccc(F)c4F)oc3C)CC2)n1	-16	4	-6	3	nt	-18
N#C/C(=N\Nc1ccc(Br)cc1)C(=N)N1CCOCC1	-26*	9	-12	-3	2	15
O=C(O)c1ccc(S(=O)(=O)N(Cc2ccc(F)cc2)C2CCCCC2)cc1	-22*	2	-4	-2	2	-8
Cc1noc(C)c1NC(=O)Nc1cccc2c1O[C@@H](CN(C)Cc1ccc(C(=O)O)cc1)[C@@H](C)CN([C@@H](C)CO)C2=O	1	-2	45*	-2	0	nt
CCCNC(=O)[C@@]1(C)c2ccccc2C(=O)N(Cc2ccc(OC(F)(F)F)cc2)[C@H]1c1ccc(CO)cc1	nt	-2	20*	38	-6	nt
CCC(=O)Nc1ccc2c(c1)OC[C@H](C)N(C(=O)c1ccc(F)cc1)C[C@@H](C)[C@@H](OC)CN(C)C2=O	0	0	?	3	92*	nt
Cc1cccc(-c2ccc([C@H]3[C@H](CO)N4CCCCN(C(=O)c5ccc6c(c5)OCO6)C[C@@H]34)cc2)c1	-59	15	-34	-2	91*	nt
COc1cccc(-c2ccc([C@H]3[C@@H](CO)N4C(=O)CN(C(=O)C5CCOCC5)C[C@@H]34)cc2)c1	2	1	33*	11	nt	nt
CCOC(=O)c1c(-c2ccccc2)oc2ccc(OCC)cc12	nt	nt	nt	nt	-1	-2

Screening results deposited in PubChem BioAssay by Broad Institute.
